Where two headings read alike, the source gives them in different places.
Tests used:
CYP2C:TG haplotype [1] = settings: adults; cited from earlier work
CYP2C:TG haplotype [2] = settings: cited from earlier work
CYP2C:TG haplotype [3] = format: in vivo, human (children aged 6–21 years)
Outline: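 Children, fasted ≥4 h, received one proton pump inhibitor dose per visit. 12–14 serum samples were taken to 10 h post-dose and assayed by LC/MS/MS or reverse-phase HPLC. Clearance was dose/AUCtotal (AUClast + Cn/kel), weight-normalized. Genotyping was by TaqMan real-time PCR or NGS panel. Regression on CYP2C19*1 and *17 counts was compared with regression adding CYP2C:TG count. Outcomes were log-transformed as needed, with bootstrap 95% CI.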

| Structure (SMILES) | impact of CYP2C:TG alleles on CYP2C19 PK or metabolic phenotype (CYP2C:TG haplotype [1]) | CYP2C19 activity associated with CYP2C:TG haplotype, from serum concentrations (CYP2C:TG haplotype [2]) | impact of the CYP2C:TG haplotype on the PK (CYP2C:TG haplotype [3]; PO) | other results |
| --- | --- | --- | --- | --- |
| CN(C)CCCC1(c2ccc(F)cc2)OCc2cc(C#N)ccc21 (stereo not drawn) [citalopram] | No appreciable impact | – | – | – |
| CN(C)CCC[C@@]1(c2ccc(F)cc2)OCc2cc(C#N)ccc21 [escitalopram] | – | increased CYP2C19 activity | – | metabolism associated with CYP2C:TG haplotype (CYP2C:TG haplotype [2]; activity similar to CYP2C19*17/*17 diplotype): ultrarapid metabolism |
| Cc1c(OCC(F)(F)F)ccnc1C[S+]([O-])c1nc2ccccc2[nH]1 (stereo not drawn) [lansoprazole] | – | – | negligible | Scaled coefficient (95% CI) for CYP2C:TG allele count (CYP2C:TG haplotype [3]; outcome Cmax (adj) scaled to SD 1, oral): 0.24–0.35 |
| COc1ccnc(C[S+]([O-])c2nc3ccc(OC(F)F)cc3[nH]2)c1OC (stereo not drawn) [pantoprazole] | – | – | negligible | impact of the CYP2C:TG haplotype on the PK (CYP2C:TG haplotype [3]; IV): negligible; Scaled coefficient (95% CI) for CYP2C:TG allele count (CYP2C:TG haplotype [3]; outcome Clearance (adj) scaled to SD 1, IV): 0.24–0.35; Scaled coefficient (95% CI) for CYP2C:TG allele count (CYP2C:TG haplotype [3]; outcome Clearance scaled to SD 1, IV): 0.24–0.35; Scaled coefficient (95% CI) for CYP2C:TG allele count (CYP2C:TG haplotype [3]; outcome Cmax scaled to SD 1, oral): 0.24–0.35 |
| CN[C@H]1CC[C@@H](c2ccc(Cl)c(Cl)c2)c2ccccc21 [sertraline] | No appreciable impact | increased CYP2C19 activity | – | – |

Source: paper PMC11022290 (Clinical and Translational Science, 2024)
